This is a sample that favours compounds with a hit; in the whole collection about 2.3% have one here.
Statin myotox sup: suppressors of simvastatin-induced myotoxicity in C2C12 myotubes; ATP luminescence, 48 h; scaled: DMSO 0, geranylgeraniol control 100; rescue of ATP level, % at 7.49 µM; 330,000 tested, 0.78% active;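 active = mean ATP rescue above about 67%, or every replicate alone reaching that limit, limit read from the data, passing the limit was not always enough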;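 note: myotubes were challenged with 10 µM simvastatin during compound exposure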
PDI turbidity: inhibitors of human protein disulfide isomerase; P07237; PDI insulin aggregation turbidity, A650, 90 min; inhibition, % at 10 µM; 350,000 tested, 0.052% active;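 active = mean inhibition across replicates of 30% or more, whatever share of single replicates reach that level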
Cneo AK release: Cryptococcus neoformans lysis via adenylate kinase release. lysis activity, % at 15 µM. C. neoformans lysis, adenylate kinase release luminescence, 4 h; normalised: neutral wells 0, clomiphene wells 100. 360,000 tested, 0.2% active;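 active = mean lysis activity across replicates of at least 80%, whatever share of replicates individually reach that level; inactive = mean lysis activity below 80%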
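Assay system: C. neoformans cells. Amount: yeast cell density of 5 × 10^6 cells/mL. Technique: AK luminescence. Buffer or medium: YPD. Times: static 4 h at 37 °C with compound, 1 h detection. Dosing: single-point compound dose. Read-out: lysis from increased AK signal.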
ERp5 block: blocks human ERp5 reductase activity on insulin | ERp5 insulin aggregation, absorbance 650 nm, 90 min | inhibition, % at 9.99 µM | 350,000 tested, 0.05% active | Q15084 | AID 651711;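 active = mean replicate inhibition above about 25%, with every replicate also reaching it, limit read from the data, passing the limit was not always enough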
Target sequence (Q15084 whole entry, looked up): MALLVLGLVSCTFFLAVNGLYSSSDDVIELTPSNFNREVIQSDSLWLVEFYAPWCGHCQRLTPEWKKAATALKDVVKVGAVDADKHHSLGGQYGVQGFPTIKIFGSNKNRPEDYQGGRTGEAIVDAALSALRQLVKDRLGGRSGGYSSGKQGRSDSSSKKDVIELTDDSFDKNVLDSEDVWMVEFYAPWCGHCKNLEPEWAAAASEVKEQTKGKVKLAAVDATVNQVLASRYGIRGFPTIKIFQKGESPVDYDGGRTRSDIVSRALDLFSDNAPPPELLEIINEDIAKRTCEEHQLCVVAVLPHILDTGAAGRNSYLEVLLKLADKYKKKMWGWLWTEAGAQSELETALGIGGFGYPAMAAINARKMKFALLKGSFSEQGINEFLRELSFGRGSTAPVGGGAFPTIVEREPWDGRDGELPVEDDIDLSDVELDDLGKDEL
DENV2 CPE rescue: inhibitors of DENV2 cytopathic effect | DENV2-infected cells, cytopathic effect rescue, plate reader | CPE inhibition, % at 9.99 µM | 350,000 tested, 1.7% active | AID 651640; in the data active = CPE inhibition above about 20%, passing the limit was not always enough; tested in BHK-21 cells;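 note: 0% = median of neutral control wells and 100% = median of positive control wells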
CFTR F508del cor: CFTR F508del correction in bronchial cells; CFBE cells, YFP halide quenching; stimulated with forskolin plus potentiator P3; % fluorescence drop versus neutral controls; activity (quench increase), % at 7.58 µM; 350,000 tested, 0.36% active; AID 720511;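 active = mean added fluorescence quench of at least 8% versus neutral control, with both replicates also reaching 8%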;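 note: cells transiently co-express mutant CFTR-F508del with the halide-sensitive YFP; corrector assay measuring rescue of mutant channel to the surface after 24 h compound exposure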
Active calls of the source: *; u = inconclusive; x = no result shown.

SMILES	Statin myotox sup	PDI turbidity	Cneo AK release	ERp5 block	DENV2 CPE rescue	CFTR F508del cor
O=C(NC(Cc1c[nH]c2ccccc12)C(=O)O)c1ccco1 (stereo not drawn)	83.9*	-4.4	-15.7	x	x	x
CN(C)C(=O)[C@H]1[C@H](CO)[C@H]2Cn3c(ccc(-c4cccnc4)c3=O)[C@@H]1N2C(=O)NC1CCCC1	1.0	x	0.1	1.6	u	0.0
CCN(C[C@H]1[C@H](c2ccccc2)[C@@H](CO)N1CC1CC1)C(=O)c1ccccn1	-3.7	x	-4.3	-3.4	21.0*	-1.2
COC(=O)c1[nH]c2cc(C)ccc2c1NC(=O)CN1CCOCC1	x	-1.2	x	-1.5	-1.9	-0.1
COCC(=O)N1[C@@H](CO)[C@H](c2ccccc2)[C@@H]1CN(C)C(=O)c1cccnc1	1.2	x	-5.1	2.1	11.8	-2.3
CC(C)NC(=O)N1[C@H](CO)[C@@H](c2ccc(C#CC3CC3)cc2)[C@@H]1C#N	13.7	x	1.9	16.6	-8.2	-2.9
CCOC(=O)c1[nH]c2ccc(OC)cc2c1NC(=O)OC	-3.2	6.1	3.2	x	x	x
CC(C)NC(=O)N[C@@H]1CC[C@H](CCNC(=O)C2CCCC2)O[C@@H]1CO	-1.2	x	x	x	x	-0.8
CC(=NNC(=S)N(Cc1ccccn1)Cc1ccccn1)c1cnccn1	x	2.4	x	-6.3	2.1	8.2*
Nn1c(SCC(=O)Nc2ccc(S(=O)(=O)N3CCCC3)cc2)nnc1C(F)(F)F	107.0*	0.9	-2.4	x	x	x
COc1ccc2c3c(n(C)c2c1)[C@H](CO)N(C(=O)CN1CCOCC1)CC31CN(Cc2ccncc2)C1	x	x	x	-8.5	36.6*	0.9
O=C(Cc1c[nH]c2ccccc12)N1CCN(S(=O)(=O)c2ccc(Cl)cc2)CC1	25.4	2.4	1.4	-2.8	-5.5	1.7
C[C@@H]1CCCCO[C@@H](CN(C)CC2CCCCC2)[C@H](C)CN([C@H](C)CO)C(=O)c2cc(NC(=O)Nc3cccc4ccccc34)ccc2O1	x	x	1.2	-0.9	118.1*	4.5
C[C@@H]1CN([C@H](C)CO)C(=O)Cc2cc(NC(=O)Nc3ccc(C(F)(F)F)cc3)ccc2O[C@H]1CN(C)Cc1ccc(C(=O)O)cc1	-6.5	x	0.7	-6.7	24.2*	-0.8
OC(CSc1c(Cl)cccc1Cl)CN1CCN(c2ccccc2F)CC1 (stereo not drawn)	171.6*	11.1	-0.2	x	x	x
O=C(c1ccco1)N1N=C(c2cccs2)CC1c1ccco1 (stereo not drawn)	34.3	-0.4	x	-1.8	2.9	x
CCc1cc(Cn2nc(-c3ccccc3)cc2C(=O)NCc2cccc(Br)c2)on1	-24.3	-12.0	4.4	-5.6	90.0*	0.0
O=C(CCCN1Cc2ccccc2C1)c1ccc(F)cc1	22.8	-0.5	2.3	3.4	5.5	3.6
COCC(=O)N1[C@H](CO)[C@@H](c2ccc(-c3cccc(OC)c3)cc2)C12CN(C(C)=O)C2	x	x	x	-0.8	28.0*	-4.3
c1ccc2c(c1)CCN(Cc1nnnn1Cc1ccc3c(c1)OCO3)C2	125.0*	14.0	3.3	x	x	x
Cc1ccccc1S(=O)(=O)N1C[C@@H](O)COC[C@@H]2O[C@H](CC(=O)N3CCCCC3)CC[C@H]21	-22.3	x	3.8	3.2	109.9*	-0.4
Cc1ccc2c(c1)CO[C@]21O[C@H](CCO)C[C@H](O)[C@H]1O	7.5	7.2	5.7	-1.1	44.3*	-3.2
C[C@H](CO)N1C[C@H](C)[C@H](CN(C)C(=O)CN(C)C)Oc2ncc(C#Cc3ccccc3)cc2C1=O	-4.6	x	1.0	9.7	50.6*	-1.2

Bioassay records deposited in PubChem BioAssay by Broad Institute.
